Compound activity as filed in PubChem.
Hits are enriched below; roughly 3.1% of the tested compounds scored in any of these assays.
LEDGF integ inh: blocks HIV-1 LEDGF/p75-dependent DNA integration; 370,000 tested, 0.64% active; TR-FRET IN-LEDGF/p75 DNA integration, Eu/Cy5; inhibition, % at 3.7 µM;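 active = inhibition above the screen-wide mean plus 3 SD, cut at about 13% in these data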;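 also: signal is the Cy5 over europium emission ratio at 671 and 618 nm; 0% = plate median of compound wells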
rCAG RNA binder: r(CAG) repeat RNA binding | 370,000 tested, 1.3% active | inhibition, % at 3 µM | TO-PRO-1 dye displacement fluorescence | AID 651821;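 active = inhibition above the plate cutoff, the mean of all test compounds on that plate plus 3 SD, cut at about 35% in these data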;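 also: 0% = DMSO alone and 100% = 100 µM mitoxantrone as full dye displacement; higher means more dye released from RNA so lower well fluorescence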
UHRF1 MBD2 ctr: UHRF1 methyl-DNA binding inhibition; inhibition, % at 4.4 µM; Q96T88; UHRF1 binding to methylated oligo, TR-FRET; AID 687016; 370,000 tested, 0.75% active; in the data active = inhibition above about 21%;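 also: UHRF1 SRA domain binding a hemimethylated CpG hairpin DNA probe; 0% = median of test compound wells and 100% = reference inhibitor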
CSN deneddyl inh: inhibitors of human CSN-mediated cullin deneddylation; Q92905; Purified CSN, SCF-Nedd8-OG deneddylation, fluorescence polarization; inhibition, % at 12.5 µM; 360,000 tested, 0.38% active; AID 651999;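 active = pattern-corrected inhibition above about 35%, with an unprinted fluorescence ratio check between 0.5 and 1.5, limit read from the data, passing the limit was not always enough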;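 also: 0% = enzyme with substrate and 100% = substrate without enzyme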
Target sequence (Q92905 whole entry, looked up, one chain of several): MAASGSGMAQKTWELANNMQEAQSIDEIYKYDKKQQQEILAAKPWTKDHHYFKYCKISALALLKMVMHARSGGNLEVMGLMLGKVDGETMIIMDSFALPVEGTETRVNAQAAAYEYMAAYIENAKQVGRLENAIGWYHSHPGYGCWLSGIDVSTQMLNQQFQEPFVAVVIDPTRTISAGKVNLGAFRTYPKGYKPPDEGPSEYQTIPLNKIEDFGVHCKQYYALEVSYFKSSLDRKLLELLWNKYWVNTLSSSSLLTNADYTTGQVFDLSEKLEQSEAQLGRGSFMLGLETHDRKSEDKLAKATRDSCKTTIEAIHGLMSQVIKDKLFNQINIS
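Test system: Human Csn5 produced in HEK293T cells | Compound: 12.5 µM single point | Times: 90 min, room temperature | Signal: Fluorescence polarization readout | Read-out basis: % inhibition of substrate cleavage by Csn5 | Controls: no-enzyme wells high, enzyme-with-substrate wells low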
MBD2 inh: blocks human MBD2 binding to methylated DNA. Q9UBB5. 370,000 tested, 0.31% active. inhibition, % at 4.4 µM. TR-FRET, MBD2 binding to methylated oligonucleotide; in the data active = inhibition above about 13%
Target sequence (Q9UBB5 whole entry, looked up): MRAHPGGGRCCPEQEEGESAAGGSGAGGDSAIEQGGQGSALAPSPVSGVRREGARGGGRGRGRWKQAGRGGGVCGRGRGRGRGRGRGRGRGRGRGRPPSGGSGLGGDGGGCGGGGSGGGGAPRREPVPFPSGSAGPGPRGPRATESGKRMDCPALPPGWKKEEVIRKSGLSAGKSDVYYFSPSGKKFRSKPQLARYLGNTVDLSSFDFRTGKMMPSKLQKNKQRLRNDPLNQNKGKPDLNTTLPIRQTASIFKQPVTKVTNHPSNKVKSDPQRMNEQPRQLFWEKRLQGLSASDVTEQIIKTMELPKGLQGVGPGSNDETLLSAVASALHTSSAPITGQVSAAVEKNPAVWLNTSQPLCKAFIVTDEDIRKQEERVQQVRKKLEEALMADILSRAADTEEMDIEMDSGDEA
ATG4B inh: blocks human ATG4B protease cleavage of LC3 substrate; Q9Y4P1; ATG4B cleavage of LC3-PLA2, NBD-HPC fluorescence, 1 h; inhibition, % at 8.33 µM; 340,000 tested, 0.51% active; in the data active = inhibition above about 40%
IN multimer up: counter-screen for LEDGF/p75 integration inhibitors: HIV-1 integrase multimerization activators | TR-FRET HIV-1 integrase multimerization, biochemical | activation, % at 7.7 µM | 2,000 tested, 17% active | shares compounds with LEDGF integ inh; in the data active = activation above about 8.9%
TRFRET interf: TR-FRET optical interference, LEDGF/p75 integration counter-screen; shares compounds with LEDGF integ inh; AID 1053135; inhibition, % at 7.7 µM; 2,000 tested, under 10 active; TR-FRET optical interference counterscreen, HIV-1 IN multimerization;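 active = inhibition above the mean over all tested compounds plus 3 SD, which no compound reached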;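 also: 0% = integrase with antibodies and DMSO and 100% = antibodies without integrase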
IN-LEDGF confirm: LEDGF/p75-dependent HIV-1 integration inhibition, confirmation. shares compounds with LEDGF integ inh. TR-FRET LEDGF/p75-dependent HIV-1 integration, biochemical. inhibition, % at 3.7 µM. 2,000 tested, 36% active. AID 1053136; in the data active = inhibition above about 14%
An asterisk follows results filed as active; · = no result given; + = active, no number.

SMILES | LEDGF integ inh | rCAG RNA binder | UHRF1 MBD2 ctr | CSN deneddyl inh | MBD2 inh | ATG4B inh | IN multimer up | TRFRET interf | IN-LEDGF confirm
CC1Cc2ccccc2N1C(=O)c1ccc(F)c(S(=O)(=O)N2CCOCC2)c1 (stereo unspecified) | 25.8* | 1.4 | 0.1 | 3.6 | -2.3 | -6.4 | 1.7 | -6.3 | 3.9
COc1ccc(-c2cn3c(C)c(C(=O)N4CCc5ccccc5C4)sc3n2)cc1 | · | · | · | 2.7 | · | 34.0 | · | · | ·
Cc1ccc(Cn2cc(CN3CC(N4CCN(CCN(C)C)CC4)CS3(=O)=O)nn2)cc1 (stereo unspecified) | -1.3 | 2.7 | 18.4 | -0.7 | 7.4 | · | · | · | ·
c1ccc(COc2cccc(CNCc3cccnc3)c2)cc1 | -0.9 | -3.2 | -2.8 | -7.7 | 2.6 | 1.6 | · | · | ·
COc1ccc(-n2nc3cc(C)c(N)cc3n2)cc1Cl | 14.8* | 20.8 | 18.2 | 4.2 | 4.3 | -0.3 | -0.3 | 1.6 | -5.7
Cc1cc(/C=N/O)c(C)n1-c1ccc(Br)cc1 | 17.7* | 6.5 | -1.7 | -4.0 | 0.9 | -5.8 | -0.5 | 2.2 | -4.6
COc1ccccc1C(=O)Nc1nnc(S(=O)(=O)N2CCC(C)CC2)s1 | 0.5 | 12.1 | -2.6 | -3.0 | 1.5 | 10.0 | · | · | ·
COC(=O)c1cc(-c2cc(F)cc(OC)c2)c(=O)n2c1CCC2 | 6.9 | 0.4 | -2.2 | · | -2.2 | · | · | · | ·
CC(c1ccco1)N(C(=O)c1ccccc1NS(=O)(=O)c1cccc([N+](=O)[O-])c1)c1ccccn1 (stereo unspecified) | · | · | · | 4.5 | · | 0.1 | · | · | ·
COc1ccc(C(=O)COC(=O)Cc2c[nH]c3ccccc23)c(OC)c1 | -7.5 | 1.4 | 1.3 | 1.8 | 3.6 | -5.5 | · | · | ·
Cc1cc(CNC(=O)Cn2cc([N+](=O)[O-])cn2)c2ccccc2n1 | 17.4* | -1.2 | -2.4 | -10.4 | 0.2 | 5.2 | -1.5 | 7.8 | 5.7
CC(NC1=CC(=O)c2cccnc2C1=O)C(O)c1ccccc1 (stereo unspecified) | 36.3* | 4.6 | 2.0 | 8.7 | -12.7 | 26.1 | 3.5 | -12.5 | 66.0*
COc1cc(/C=N/Nc2nncn2/N=C/c2ccc(O)c(OC)c2)ccc1O | 47.9* | -3.2 | 10.5 | -13.1 | 2.3 | -6.8 | 6.8 | -24.2 | -5.9
O=C(NCc1ccco1)c1cc2ccc(O)cc2oc1=O | 29.6* | 13.3 | 8.2 | 12.2 | -2.1 | -1.4 | 19.6* | -98.8 | 18.7*
CCN(CC)c1cc(Oc2ccccc2)ncn1 | 46.9* | -5.5 | 0.7 | -1.8 | -3.0 | 0.2 | 1.0 | -5.1 | -5.6
O=C1N[C@@H](c2ccccc2)COC(=O)[C@@H](Cc2ccc(F)cc2)C/C=C\C[C@H]1CC(=O)N(CCO)Cc1ccccc1 | -3.0 | 1.4 | -1.7 | -6.3 | -1.4 | -9.1 | · | · | ·
Oc1ccc(NCc2cccc(OCc3ccc(F)cc3)c2)cc1 | 13.9* | 7.1 | -1.8 | 5.9 | -7.0 | 3.8 | 5.2 | -26.3 | 26.3*
COC(=O)[C@@]12CCCCC=C1N(CCc1ccc(Cl)cc1)C(=O)[C@H]2CC(=O)NCC12CC3CC(CC(C3)C1)C2 | 0.1 | 10.2 | 2.4 | · | -0.1 | · | · | · | ·
CCCCNS(=O)(=O)/C=C/c1cc2c(cc1CNC(=O)OC(C)(C)C)OCO2 | -0.6 | 1.3 | 0.1 | · | 1.8 | · | · | · | ·
CC(C)CN1C(=O)[C@@]2(CC(=O)N(C)C2c2ccccc2)c2cc(-n3cc(CCc4ccccc4)nn3)ccc21 (stereo partly specified) | 7.0 | 4.2 | 0.3 | · | -1.8 | · | · | · | ·
COc1cc2c(C#N)c(N3CCCCC3)nc(N)c2c(N)n1 | 33.5* | 17.5 | -12.7 | 12.2 | -2.3 | -7.2 | 0.5 | -2.6 | 1.2
O=C(c1ccc(=O)oc1)N1CCOCC1 | 29.2* | 17.5 | 42.8* | 23.0 | 4.1 | -2.0 | 5.7 | -28.7 | 58.3*
COc1ccc(C(=O)N2N=C3CC(C)(C)OCC3C2c2ccccc2)cc1 (stereo unspecified) | 66.5* | -5.1 | 2.1 | -4.4 | -3.9 | -3.5 | -0.2 | 1.3 | -6.7
COc1ccc(CNC(=O)COC(=O)c2ccc(OCc3c(C)noc3C)cc2)cc1OC | -2.3 | -2.9 | -2.8 | -9.8 | -10.8 | -5.0 | · | · | ·
Cc1ccc(N(CC(=O)NC2CCCCC2)S(=O)(=O)c2c(C)noc2C)cc1 | 21.1* | 0.1 | 3.6 | -0.4 | 1.6 | 4.5 | 1.4 | -5.0 | -4.7
SMILES | LEDGF integ inh | rCAG RNA binder | UHRF1 MBD2 ctr | CSN deneddyl inh | MBD2 inh | ATG4B inh | IN multimer up | TRFRET interf | IN-LEDGF confirm
CC(CCC(=O)NN)C1CCC2C3CCC4CC(O)CCC4(C)C3CCC12C (stereo unspecified) | -1.5 | 5.0 | -0.6 | 12.9 | -0.5 | 0.3 | · | · | ·
CC(C)(C)c1ccc(S(=O)(=O)/N=C2\C=C(NS(=O)(=O)c3ccccc3)C(=O)c3ccccc32)cc1 | 16.2* | 58.7* | -5.6 | 4.8 | -8.8 | 14.6 | -1.3 | 4.6 | -6.2
COc1ccc2c3c(ccc2c1)C(=O)/C(=C/O)CC3 | 17.0* | 17.5 | 3.7 | -2.7 | 3.8 | 3.5 | 4.6 | -16.6 | 26.6*
O=C(O)Cc1cn(Cc2cccc(Cl)c2)c2ccccc12 | -2.5 | -1.5 | 0.8 | -3.4 | -1.1 | 1.1 | · | · | ·
COCCCn1cc(CN2CC(N3CCCC3)CS2(=O)=O)nn1 (stereo unspecified) | -1.7 | 0.0 | 9.7 | -0.2 | 5.3 | · | · | · | ·
CC1(OC(=O)c2ccc(Cl)nc2)C(=O)C=C2C=C3CCCN3C=C2C1=O (stereo unspecified) | 17.6* | 14.8 | 13.2 | 34.5 | -0.7 | -6.2 | 8.4 | -42.3 | 41.7*
COC(=O)[C@H](C)N(Cc1cn(Cc2ccccc2)nn1)S(=O)(=O)c1ccccc1Br | 1.7 | 0.6 | 0.6 | · | -5.6 | · | · | · | ·
COC(=O)c1sc2nc(N)c(C#N)cc2c1N | 33.8* | -2.8 | 8.8 | 8.7 | -1.7 | -7.9 | 1.8 | -8.9 | 1.9
CC(C)C(=O)OCCCN1CCC2(CCC(c3ccccc3)CC2)C1=O (stereo unspecified) | 0.1 | -3.3 | -1.7 | · | -9.1 | · | · | · | ·
O=C(O)/C=C/C(=O)N1Cc2cc3ccccc3nc2C1 | 18.8* | 10.5 | 8.1 | -2.6 | 9.8 | -7.0 | 0.2 | -0.8 | 3.1
COc1ccc(NC(=O)CN2CCCCC2)c([N+](=O)[O-])c1 | -0.7 | -7.7 | 1.2 | -1.2 | 6.5 | 3.4 | · | · | ·
